Data as given in ChEMBL document CHEMBL1629500, “Synthesis and anticonvulsant activity of N-3-arylamide substituted 5,5-cyclopropanespirohydantoin derivatives” (Eur J Med Chem, 2010).
Calls of active or inactive are those of the source.

test system: Mus musculus; assay: Anticonvulsant activity in ip dosed mouse assessed as inhibition of PTZ-induced clonic seizure; assay type: functional; conditions: not given
Summary of the method: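 Male Kunming mice (20 ± 2.0 g) were used. Test drug was given ip to groups of 10 mice over a range of doses until at least three points fell between 10% and 90% seizure protection or minimal neurotoxicity. […] Neurotoxicity was scored on the rotorod 30 min after dosing. PI = TD50/ED50.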

Row | Structure (SMILES) | ED50
1 | O=C1NC(=O)C(c2ccccc2)(c2ccccc2)N1 [PHENYTOIN] | > 300 mg/kg
2 | CC(C)(C)c1ccc(C(=O)NN2C(=O)NC3(CC3(C)C)C2=O)cc1 (stereo not given) | 208 mg/kg
3 | CC1(C)CC12NC(=O)N(N1C(=O)c3ccccc3C1=O)C2=O (stereo not given) | 137 mg/kg
4 | CCC1(c2ccccc2)C(=O)NC(=O)NC1=O [PHENOBARBITAL] | 13.2 mg/kg
5 | NC(=O)N1c2ccccc2C=Cc2ccccc21 [CARBAMAZEPINE] | > 100 mg/kg
6 | CC1(C)CC12NC(=O)N(NC(=O)c1ccc(C(F)(F)F)cc1)C2=O (stereo not given) | 62.1 mg/kg
7 | CCCC(CCC)C(=O)[O-].[Na+] [VALPROATE SODIUM] | 149 mg/kg

test system: not listed separately; assay: Toxicity against ip dosed mouse; assay type: organism-based; conditions: in vivo

Row | Structure (SMILES) | TD50
8 | CC(C)(C)c1ccc(C(=O)NN2C(=O)NC3(CC3(C)C)C2=O)cc1 (stereo not given) | 382 mg/kg
9 | CC1(C)CC12NC(=O)N(N1C(=O)c3ccccc3C1=O)C2=O (stereo not given) | 387 mg/kg
10 | CC1(C)CC12NC(=O)N(NC(=O)c1ccc(C(F)(F)F)cc1)C2=O (stereo not given) | 422 mg/kg

test system: Mus musculus; assay: Anticonvulsant activity in ip dosed mouse assessed as inhibition of maximum electric shock-induced hind limb tonic extension after 0.5 hrs; assay type: functional; conditions: Hindlimb
Summary of the method: (§1)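 Male Kunming mice received the compound ip as a suspension in 0.5% methylcellulose at 30, 100 and 300 mg/kg, one to four mice per dose. At 0.5 h and 4.0 h, a 60-Hz, 50-mA current was given through corneal electrodes for 0.25 s. Absence of hindlimb tonic extension counted as protection. The minimal dose protecting half or more of the mice was recorded.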

Row | Structure (SMILES) | Activity
11 | CC1(C)CC12NC(=O)N(NC(=O)c1cccs1)C2=O (stereo not given) | inactive
12 | CC1(C)CC12NC(=O)N(NC(=O)c1ccco1)C2=O (stereo not given) | inactive
13 | CC1(C)CC12NC(=O)N(NC(=O)c1cccnc1)C2=O (stereo not given) | inactive
14 | CC1(C)CC12NC(=O)N(NC(=O)c1ccncc1)C2=O (stereo not given) | inactive
15 | CCC1(C)CC(=O)NC1=O (stereo not given) [ETHOSUXIMIDE] | inactive

same assay, conditions: Hindlimb, read-out: MED

Row | Structure (SMILES) | minimal effective dose
16 | O=C1NC(=O)C(c2ccccc2)(c2ccccc2)N1 [PHENYTOIN] | 30 mg/kg
17 | CC(C)(C)c1ccc(C(=O)NN2C(=O)NC3(CC3(C)C)C2=O)cc1 (stereo not given) | 30 mg/kg
18 | CC1(C)CC12NC(=O)N(N1C(=O)c3ccccc3C1=O)C2=O (stereo not given) | 30 mg/kg
19 | CC1(C)CC12NC(=O)N(NC(=O)c1ccc(C(F)(F)F)cc1)C2=O (stereo not given) | 30 mg/kg

test system: Mus musculus; assay: Anticonvulsant activity in ip dosed mouse assessed as inhibition of PTZ-induced clonic seizure after 4 hrs; assay type: functional; conditions: not given
Summary of the method: (§2)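 Male Kunming mice were dosed ip with the compound suspended in 0.5% methylcellulose at 30, 100 and 300 mg/kg, one to four mice per dose. Pentylenetetrazole in 0.9% saline was given subcutaneously at 0.5 h and 4.0 h. Protection meant no threshold seizure, i.e. no single clonic spasm episode lasting at least 5 s. The minimal dose active in half or more of the mice was recorded.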

Row | Structure (SMILES) | Activity
20 | CC1(C)CC12NC(=O)N(NC(=O)c1cccs1)C2=O (stereo not given) | inactive
21 | O=C1NC(=O)C(c2ccccc2)(c2ccccc2)N1 [PHENYTOIN] | inactive
22 | CC(C)(C)c1ccc(C(=O)NN2C(=O)NC3(CC3(C)C)C2=O)cc1 (stereo not given) | inactive
23 | CC1(C)CC12NC(=O)N(NC(=O)c1ccco1)C2=O (stereo not given) | inactive
24 | CC1(C)CC12NC(=O)N(NC(=O)c1cccnc1)C2=O (stereo not given) | inactive
25 | CC1(C)CC12NC(=O)N(NC(=O)c1ccncc1)C2=O (stereo not given) | inactive

same assay, conditions: read-out: MED

Row | Structure (SMILES) | minimal effective dose
26 | CC1(C)CC12NC(=O)N(N1C(=O)c3ccccc3C1=O)C2=O (stereo not given) | 300 mg/kg
27 | CC1(C)CC12NC(=O)N(NC(=O)c1ccc(C(F)(F)F)cc1)C2=O (stereo not given) | 300 mg/kg
28 | CCC1(C)CC(=O)NC1=O (stereo not given) [ETHOSUXIMIDE] | 300 mg/kg

test system: Mus musculus; assay: Anticonvulsant activity in ip dosed mouse assessed as inhibition of maximum electric shock-induced hind limb tonic extension; assay type: functional; conditions: Hindlimb

Row | Structure (SMILES) | ED50
29 | CC(C)(C)c1ccc(C(=O)NN2C(=O)NC3(CC3(C)C)C2=O)cc1 (stereo not given) | 25.3 mg/kg
30 | CC1(C)CC12NC(=O)N(N1C(=O)c3ccccc3C1=O)C2=O (stereo not given) | 13.7 mg/kg
31 | CCC1(c2ccccc2)C(=O)NC(=O)NC1=O [PHENOBARBITAL] | 21.8 mg/kg
32 | NC(=O)N1c2ccccc2C=Cc2ccccc21 [CARBAMAZEPINE] | 8.8 mg/kg
33 | CC1(C)CC12NC(=O)N(NC(=O)c1ccc(C(F)(F)F)cc1)C2=O (stereo not given) | 9.2 mg/kg

test system: Mus musculus; assay: Anticonvulsant activity in ip dosed mouse assessed as inhibition of PTZ-induced clonic seizure after 0.5 hrs; assay type: functional; conditions: not given; summary of the method: as §2

Row | Structure (SMILES) | Activity
34 | CC1(C)CC12NC(=O)N(NC(=O)c1cccs1)C2=O (stereo not given) | inactive
35 | O=C1NC(=O)C(c2ccccc2)(c2ccccc2)N1 [PHENYTOIN] | inactive
36 | CC1(C)CC12NC(=O)N(NC(=O)c1ccco1)C2=O (stereo not given) | inactive
37 | CC1(C)CC12NC(=O)N(NC(=O)c1cccnc1)C2=O (stereo not given) | inactive
38 | CC1(C)CC12NC(=O)N(NC(=O)c1ccncc1)C2=O (stereo not given) | inactive

same assay, conditions: read-out: MED

Row | Structure (SMILES) | minimal effective dose
39 | CC(C)(C)c1ccc(C(=O)NN2C(=O)NC3(CC3(C)C)C2=O)cc1 (stereo not given) | 100 mg/kg
40 | CC1(C)CC12NC(=O)N(N1C(=O)c3ccccc3C1=O)C2=O (stereo not given) | 300 mg/kg
41 | CC1(C)CC12NC(=O)N(NC(=O)c1ccc(C(F)(F)F)cc1)C2=O (stereo not given) | 300 mg/kg
42 | CCC1(C)CC(=O)NC1=O (stereo not given) [ETHOSUXIMIDE] | 100 mg/kg

test system: Mus musculus; assay: Neurotoxicity against ip dosed mouse by rotarod test after 4 hrs; assay type: toxicity, organism-based; conditions: in vivo
Summary of the method: (§3)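 Mice were trained on a 1-in. knurled rod turning at 6 rpm, then given 30, 100 or 300 mg/kg ip as a suspension in 0.5% methylcellulose. They were tested at 0.5 h and 4.0 h. Neurotoxicity meant failure to keep balance on the rod for at least 1 min in each of four trials. The minimal dose affecting half or more of the mice was recorded.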

Row | Structure (SMILES) | MED | Activity
43 | CC1(C)CC12NC(=O)N(NC(=O)c1cccs1)C2=O (stereo not given) | 300 mg/kg | 
44 | O=C1NC(=O)C(c2ccccc2)(c2ccccc2)N1 [PHENYTOIN] | 100 mg/kg | 
45 | CC(C)(C)c1ccc(C(=O)NN2C(=O)NC3(CC3(C)C)C2=O)cc1 (stereo not given) |  | Not Active
46 | CC1(C)CC12NC(=O)N(NC(=O)c1ccco1)C2=O (stereo not given) | 300 mg/kg | 
47 | CC1(C)CC12NC(=O)N(N1C(=O)c3ccccc3C1=O)C2=O (stereo not given) |  | Not Active
48 | CC1(C)CC12NC(=O)N(NC(=O)c1cccnc1)C2=O (stereo not given) | 300 mg/kg | 
49 | CC1(C)CC12NC(=O)N(NC(=O)c1ccc(C(F)(F)F)cc1)C2=O (stereo not given) |  | Not Active
50 | CC1(C)CC12NC(=O)N(NC(=O)c1ccncc1)C2=O (stereo not given) | 300 mg/kg | 
51 | CCC1(C)CC(=O)NC1=O (stereo not given) [ETHOSUXIMIDE] |  | Not Active

test system: Mus musculus; assay: Neurotoxicity against ip dosed mouse by rotarod test after 0.5 hrs; assay type: toxicity, organism-based; conditions: in vivo; summary of the method: as §3

Row | Structure (SMILES) | MED | Activity
52 | CC1(C)CC12NC(=O)N(NC(=O)c1cccs1)C2=O (stereo not given) | 100 mg/kg | 
53 | O=C1NC(=O)C(c2ccccc2)(c2ccccc2)N1 [PHENYTOIN] | 100 mg/kg | 
54 | CC(C)(C)c1ccc(C(=O)NN2C(=O)NC3(CC3(C)C)C2=O)cc1 (stereo not given) |  | Not Active
55 | CC1(C)CC12NC(=O)N(NC(=O)c1ccco1)C2=O (stereo not given) | 100 mg/kg | 
56 | CC1(C)CC12NC(=O)N(N1C(=O)c3ccccc3C1=O)C2=O (stereo not given) |  | Not Active
57 | CC1(C)CC12NC(=O)N(NC(=O)c1cccnc1)C2=O (stereo not given) | 100 mg/kg | 
58 | CC1(C)CC12NC(=O)N(NC(=O)c1ccc(C(F)(F)F)cc1)C2=O (stereo not given) |  | Not Active
59 | CC1(C)CC12NC(=O)N(NC(=O)c1ccncc1)C2=O (stereo not given) | 100 mg/kg | 
60 | CCC1(C)CC(=O)NC1=O (stereo not given) [ETHOSUXIMIDE] |  | Not Active

species: Mus musculus; assay: Protective index, ratio of TD50 for mouse to ED50 for inhibition of maximal electroshock-induced seizure in mouse; assay type: functional; conditions: not given

Row | Structure (SMILES) | Ratio
61 | CC(C)(C)c1ccc(C(=O)NN2C(=O)NC3(CC3(C)C)C2=O)cc1 (stereo not given) | 15.5
62 | CC1(C)CC12NC(=O)N(N1C(=O)c3ccccc3C1=O)C2=O (stereo not given) | 17.8
63 | CC1(C)CC12NC(=O)N(NC(=O)c1ccc(C(F)(F)F)cc1)C2=O (stereo not given) | 45.8

test system: Mus musculus; assay: Anticonvulsant activity in ip dosed mouse assessed as inhibition of maximum electric shock-induced hind limb tonic extension after 4 hrs; assay type: functional; conditions: Hindlimb; summary of the method: as §1

Row | Structure (SMILES) | Activity
64 | CCC1(C)CC(=O)NC1=O (stereo not given) [ETHOSUXIMIDE] | inactive

same assay, conditions: Hindlimb, read-out: MED

Row | Structure (SMILES) | minimal effective dose
65 | CC1(C)CC12NC(=O)N(NC(=O)c1cccs1)C2=O (stereo not given) | 300 mg/kg
66 | O=C1NC(=O)C(c2ccccc2)(c2ccccc2)N1 [PHENYTOIN] | 30 mg/kg
67 | CC(C)(C)c1ccc(C(=O)NN2C(=O)NC3(CC3(C)C)C2=O)cc1 (stereo not given) | 100 mg/kg
68 | CC1(C)CC12NC(=O)N(NC(=O)c1ccco1)C2=O (stereo not given) | 300 mg/kg
69 | CC1(C)CC12NC(=O)N(N1C(=O)c3ccccc3C1=O)C2=O (stereo not given) | 100 mg/kg
70 | CC1(C)CC12NC(=O)N(NC(=O)c1cccnc1)C2=O (stereo not given) | 300 mg/kg
71 | CC1(C)CC12NC(=O)N(NC(=O)c1ccc(C(F)(F)F)cc1)C2=O (stereo not given) | 30 mg/kg
72 | CC1(C)CC12NC(=O)N(NC(=O)c1ccncc1)C2=O (stereo not given) | 300 mg/kg

test system: Mus musculus; assay: Protective index, ratio of TD50 for mouse to ED50 for inhibition of subcutaneous pentylenetetrazole-induced seizure in mouse; assay type: functional; conditions: not given

Row | Structure (SMILES) | Ratio
73 | CC(C)(C)c1ccc(C(=O)NN2C(=O)NC3(CC3(C)C)C2=O)cc1 (stereo not given) | 1.8
74 | CC1(C)CC12NC(=O)N(N1C(=O)c3ccccc3C1=O)C2=O (stereo not given) | 2.8
75 | CC1(C)CC12NC(=O)N(NC(=O)c1ccc(C(F)(F)F)cc1)C2=O (stereo not given) | 6.7
